Measurements: ChEMBL document CHEMBL3244395, “Antimycotic imidazoles. 2. Synthesis and antifungal properties of esters of 1-[2-hydroxy(mercapto)-2-phenylethyl]-1H-imidazoles” (J Med Chem, 1978)
The source made the active and inactive calls. The calls are words filed in the database; no cut-off is given here.

Key:
[1] = system: Candida albicans; assay: Antifungal activity against Candida albicans ATCC 10231 assessed as lowest concentration required for total inhibition by broth dilution assay; format: functional; settings: read-out: MIC100
Procedure, shortened: (§1)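 Broth dilution against dermatophytes, C. albicans ATCC 10231 and 14053, and C. neoformans. The end point is the lowest concentration with total inhibition. "<" marks the lowest level tested, and ">" marks partial growth at that dilution.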

[2] = system: Trichophyton mentagrophytes; assay: Antifungal activity against Trichophyton mentagrophytes assessed as lowest concentration required for total inhibition broth dilution assay; format: functional; settings: read-out: MIC100; procedure, shortened: as §1
[3] = Lipophilic-hydrophilic balance, Rm of the compound assessed as change in compound Rm to miconazole Rm by reverse-phase TLC method; format: physicochemical; settings: silicone oil-impregnated silica gel, MeCN-H2O-AcOH
[4] = system: Cryptococcus neoformans; assay: Antifungal activity against Cryptococcus neoformans assessed as lowest concentration required for total inhibition by broth dilution assay; format: functional; settings: read-out: MIC100; procedure, shortened: as §1
[5] = system: Epidermophyton floccosum; assay: Antifungal activity against Epidermophyton floccosum assessed as lowest concentration required for total inhibition broth dilution assay; format: functional; settings: read-out: MIC100; procedure, shortened: as §1
[6] = system: Candida albicans; assay: Antifungal activity against Candida albicans in mouse vaginal infection model compound applied intravaginally as 2% formulation in an aqueous propylene glycol cream for 4 days bid; format: functional, organism-based; settings: Vagina
Procedure, shortened: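 Mice with vaginal C. albicans infection, following Wildfeuer's method. The compound was applied intravaginally as a 2% formulation in an aqueous propylene glycol cream, twice daily for 4 days. Read-out was animals cured over total number infected.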

[7] = system: Candida albicans; assay: Antifungal activity against Candida albicans ATCC 14053 assessed as lowest concentration required for total inhibition by broth dilution assay; format: functional; settings: read-out: MIC100; procedure, shortened: as §1
[8] = system: Nannizzia gypsea; assay: Antifungal activity against Microsporum gypseum assessed as lowest concentration required for total inhibition broth dilution assay; format: functional; settings: read-out: MIC100; procedure, shortened: as §1
[9] = system: Microsporum audouinii; assay: Antifungal activity against Microsporum audouinii assessed as lowest concentration required for total inhibition broth dilution assay; format: functional; settings: read-out: MIC100; procedure, shortened: as §1
[10] = system: Erysipelothrix rhusiopathiae; assay: Antibacterial activity against Erysipelothrix insidiosa ATCC 19414 assessed as lowest concentration required for total inhibition by broth microdilution assay; format: functional; settings: read-out: MIC100
Procedure, shortened: (§2)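 Broth microdilution against the listed ATCC […] strains. The value is the lowest concentration giving total inhibition. "<" marks the lowest level tested, and ">" marks partial growth at that dilution.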

[11] = system: Enterococcus faecalis; assay: Antibacterial activity against Streptococcus faecalis ATCC 14506 assessed as lowest concentration required for total inhibition by broth microdilution assay; format: functional; settings: read-out: MIC100; procedure, shortened: as §2
[12] = system: Cutibacterium acnes; assay: Antibacterial activity against Corynebacterium acnes ATCC 11828 assessed as lowest concentration required for total inhibition by broth microdilution assay; format: functional; settings: read-out: MIC100; procedure, shortened: as §2
[13] = system: Staphylococcus aureus; assay: Antibacterial activity against Staphylococcus aureus ATCC 12600 assessed as lowest concentration required for total inhibition by broth microdilution assay; format: functional; settings: read-out: MIC100; procedure, shortened: as §2
[14] = system: Pasteurella multocida; assay: Antibacterial activity against Pasteurella multocida ATCC 19427 assessed as lowest concentration required for total inhibition by broth microdilution assay; format: functional; settings: read-out: MIC100; procedure, shortened: as §2

SMILES | MIC [1] [µg/mL] | MIC [2] [µg/mL] | deltaRm [3] | MIC [4] [µg/mL] | MIC [5] [µg/mL] | MIC [7] [µg/mL] | MIC [8] [µg/mL] | MIC [9] [µg/mL] | MIC [10] [µg/mL] | MIC [11] [µg/mL] | MIC [12] [µg/mL] | MIC [13] [µg/mL] | MIC [14] [µg/mL] | Activity [6]
O=C(OC(Cn1ccnc1)c1ccc(Cl)cc1Cl)c1ccc(Cl)cc1.O=[N+]([O-])O (stereo not drawn) | 300 | 30 | -0.39 | 3 | < 0.1 | 300 | 100 |  |  |  |  |  |  | inactive
O=C(OC(Cn1ccnc1)c1ccc(Cl)cc1)c1ccc(Cl)cc1.O=[N+]([O-])O (stereo not drawn) | > 100 | > 100 | -0.31 | 10 | 100 | > 100 |  | 100 |  |  |  |  |  | 
O=C(O)C(=O)O.O=C(Oc1ccc(Cl)cc1)OC(Cn1ccnc1)c1ccc(Cl)cc1 (stereo not drawn) | > 100 | 10 | -0.52 |  | 10 | > 100 |  | 100 |  |  |  |  |  | 
CCCCCCCC(=O)SC(Cn1ccnc1)c1ccc(Cl)cc1Cl.O=C(O)C(=O)O (stereo not drawn) | 10 | 10 | 0.44 | < 1 | < 0.1 | 10 | 30 |  | 30 | 30 | 100 | 3 | 1 | inactive
O=C(O)C(=O)O.O=C(OC(Cn1ccnc1)c1ccc(Cl)cc1)c1ccccc1Cl (stereo not drawn) | 100 | 10 | -0.49 |  | 5 | 100 |  | 50 |  |  |  |  |  | 
CCCCCCCCCCCC(=O)OC(Cn1ccnc1)c1ccc(Cl)cc1Cl.O=[N+]([O-])O (stereo not drawn) | > 300 | > 100 | 1.1 | < 1 | 1 | > 300 | > 100 |  | 10 | 100 | > 100 | 10 | 1 | 
O=C(O)C(=O)O.S=C(OCc1ccccc1)SC(Cn1ccnc1)c1ccc(Cl)cc1Cl (stereo not drawn) | 30 | 1 | -0.21 | < 0.3 | < 0.1 | 10 | 10 |  |  |  |  |  |  | 

The next lines start with results.

MIC [1] [µg/mL] | MIC [2] [µg/mL] | deltaRm [3] | MIC [4] [µg/mL] | MIC [5] [µg/mL] | MIC [7] [µg/mL] | MIC [8] [µg/mL] | MIC [9] [µg/mL] | MIC [10] [µg/mL] | MIC [11] [µg/mL] | MIC [12] [µg/mL] | MIC [13] [µg/mL] | MIC [14] [µg/mL] | SMILES | Activity [6]
30 | 3 | 0.17 | < 0.3 | < 0.1 | 10 | 3 |  |  |  |  |  |  | CC(C)COC(=S)SC(Cn1ccnc1)c1ccc(Cl)cc1Cl.O=[N+]([O-])O (stereo not drawn) | 
30 | 10 | 0.1 | < 1 | < 0.1 | 30 | 10 |  |  |  |  |  |  | CCCCCCCC(=O)OC(Cn1ccnc1)c1ccc(Cl)cc1Cl.O=[N+]([O-])O (stereo not drawn) | inactive
100 | 30 | -0.17 | 30 | < 0.3 | 100 | 30 |  |  |  |  |  |  | CCCCCCOC(=O)OC(Cn1ccnc1)c1ccc(Cl)cc1Cl.O=[N+]([O-])O (stereo not drawn) | 
3 | 3 | 0.43 | < 1 | < 0.1 | 3 | 3 |  |  |  |  |  |  | O=[N+]([O-])O.S=C(OC1CCCCC1)SC(Cn1ccnc1)c1ccc(Cl)cc1Cl (stereo not drawn) | 
100 | 30 | -0.05 | 1 | < 0.1 | 30 | 30 |  |  |  |  |  |  | CCCCCC(=O)SC(Cn1ccnc1)c1ccc(Cl)cc1Cl.O=[N+]([O-])O (stereo not drawn) | inactive
3 | 3 | 0.37 | < 1 | < 0.1 | 3 | 3 |  | 100 | 10 | > 100 | 3 | 1 | CCCCCOC(=S)SC(Cn1ccnc1)c1ccc(Cl)cc1Cl.O=[N+]([O-])O (stereo not drawn) | 
